Assays:
[1] = target: T1, 5-hydroxytryptamine receptor 1A (Homo sapiens, UniProt P08908); experiment: In vitro binding affinity by radioligand binding assay using cell line expressing human 5-hydroxytryptamine 1A receptor
T1 sequence (P08908 whole entry): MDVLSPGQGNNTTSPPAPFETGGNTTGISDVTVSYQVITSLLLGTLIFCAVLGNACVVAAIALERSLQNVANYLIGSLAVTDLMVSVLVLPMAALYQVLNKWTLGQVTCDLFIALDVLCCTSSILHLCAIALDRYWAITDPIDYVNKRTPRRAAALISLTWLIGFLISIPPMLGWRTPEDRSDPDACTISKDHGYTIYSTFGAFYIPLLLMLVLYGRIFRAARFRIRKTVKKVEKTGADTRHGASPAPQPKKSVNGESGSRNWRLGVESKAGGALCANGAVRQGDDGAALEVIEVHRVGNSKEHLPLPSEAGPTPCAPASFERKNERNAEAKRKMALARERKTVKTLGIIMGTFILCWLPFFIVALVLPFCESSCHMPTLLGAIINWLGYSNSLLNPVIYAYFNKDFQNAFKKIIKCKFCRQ
In short: (§1)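 Ki (nM) from radioligand binding on cell lines each expressing one human serotonin receptor subtype. Values are means of at least three determinations with SEM. ND: Ki not determined, when a 10⁻⁷ M test ligand gave <50% displacement of radioligand.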

[2] = target: T2, 5-hydroxytryptamine receptor 1F (Homo sapiens, UniProt P30939); experiment: In vitro binding affinity was determined by radioligand binding assay using cell line expressing human 5-hydroxytryptamine 1F receptor; in short: as §1
T2 sequence (P30939 whole entry): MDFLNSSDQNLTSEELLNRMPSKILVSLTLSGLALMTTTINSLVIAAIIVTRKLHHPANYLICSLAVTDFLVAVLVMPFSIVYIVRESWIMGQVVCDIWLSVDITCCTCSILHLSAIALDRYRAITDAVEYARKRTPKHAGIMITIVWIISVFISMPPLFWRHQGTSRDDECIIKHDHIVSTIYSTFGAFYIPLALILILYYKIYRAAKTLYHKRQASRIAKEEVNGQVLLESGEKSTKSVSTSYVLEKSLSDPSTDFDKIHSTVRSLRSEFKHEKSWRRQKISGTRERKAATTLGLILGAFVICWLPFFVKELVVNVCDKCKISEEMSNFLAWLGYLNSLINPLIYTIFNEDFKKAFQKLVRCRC

[3] = target: 5-hydroxytryptamine receptor 1B (Homo sapiens, UniProt P28222); experiment: In vitro binding affinity by radioligand binding assay using cell line expressing human 5-hydroxytryptamine 1B receptor
Sequence of 5-hydroxytryptamine receptor 1B (P28222 whole entry): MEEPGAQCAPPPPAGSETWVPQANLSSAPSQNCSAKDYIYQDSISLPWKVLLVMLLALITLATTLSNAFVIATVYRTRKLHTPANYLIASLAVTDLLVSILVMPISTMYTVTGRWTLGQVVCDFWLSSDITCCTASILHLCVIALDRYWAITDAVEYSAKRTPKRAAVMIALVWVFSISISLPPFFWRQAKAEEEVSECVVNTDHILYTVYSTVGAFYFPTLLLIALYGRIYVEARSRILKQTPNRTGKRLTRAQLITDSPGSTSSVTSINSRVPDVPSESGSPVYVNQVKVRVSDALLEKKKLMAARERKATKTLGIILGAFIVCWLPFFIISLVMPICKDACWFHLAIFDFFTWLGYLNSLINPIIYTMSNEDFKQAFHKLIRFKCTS
In short: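 Ki (nM) from radioligand binding on cell lines each expressing one human serotonin receptor subtype. Values are means of at least three determinations with SEM.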

[4] = target: 5-hydroxytryptamine receptor 1D (Homo sapiens, UniProt P28221); experiment: In vitro binding affinity by radioligand binding assay using cell line expressing human 5-hydroxytryptamine 1D receptor; in short: as §1
Sequence of 5-hydroxytryptamine receptor 1D (P28221 whole entry): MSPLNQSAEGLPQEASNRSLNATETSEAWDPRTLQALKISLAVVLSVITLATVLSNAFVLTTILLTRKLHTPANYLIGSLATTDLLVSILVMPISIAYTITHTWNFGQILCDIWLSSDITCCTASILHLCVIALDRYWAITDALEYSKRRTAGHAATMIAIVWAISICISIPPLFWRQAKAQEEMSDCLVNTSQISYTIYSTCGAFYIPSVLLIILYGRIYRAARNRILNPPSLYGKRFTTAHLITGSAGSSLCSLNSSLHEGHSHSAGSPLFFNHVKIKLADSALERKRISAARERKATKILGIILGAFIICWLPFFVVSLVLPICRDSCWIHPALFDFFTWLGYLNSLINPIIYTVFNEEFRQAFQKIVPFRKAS

[5] = target: T2, 5-hydroxytryptamine receptor 1F; experiment: In vitro effective concentration for stimulation of [35S]GTP-gamma-S, binding in mouse LM(tk-)cells expressing the human 5-hydroxytryptamine 1F receptor; assay type: functional
[6] = target: T3, 5-hydroxytryptamine receptor 1F (Homo sapiens) (UniProt P30939); experiment: Maximum stimulation of [35S]GTP-gamma-S, binding expressed relative to the maximal effect of 5-hydroxytryptamine […]; assay type: functional
T3 sequence (whole entry): T2 sequence (P30939 whole entry)

| SMILES | Ki [1] [nM] | Ki [2] [nM] | Ki [3] [nM] | Ki [4] [nM] | EC50 [5] [nM] | Emax [6] [%] |
| --- | --- | --- | --- | --- | --- | --- |
| CN1CCC(c2c[nH]c3ccc(NC(=O)C4CCCCC4)nc23)CC1 | 660 | 20 | – | – | – | – |
| CN1CCC(c2c[nH]c3cnc(NC(=O)c4ccc(F)cc4)cc23)CC1 | 17 | 13 | 80 | 53 | – | – |
| CN1CCC(c2c[nH]c3ccc(NC(=O)Nc4ccc(F)cc4)nc23)CC1 | – | 11 | 3.2 | 3.8 | – | – |
| O=C(Nc1ccc2[nH]cc(C3CCNCC3)c2n1)c1ccc(F)cc1 | – | 9.5 | – | – | – | – |
| CN1CCC(c2c[nH]c3ccc(NC(=O)c4cccc(C#N)c4)nc23)CC1 | 100 | 11 | 590 | – | – | – |
| CC(=O)Nc1ccc2[nH]cc(C3CCN(C)CC3)c2c1 | 68 | 9.7 | 390 | 150 | – | – |
| CCN1CCC(c2c[nH]c3ccc(NC(=O)c4ccc(F)cc4)nc23)CC1 | – | 170 | – | – | – | – |
| CN1CCC(c2c[nH]c3ccc(NS(C)(=O)=O)nc23)CC1 | – | 19 | 610 | 380 | – | – |
| CCCCCC(=O)Nc1ccc2[nH]cc(C3CCN(C)CC3)c2n1 | – | 13 | – | – | – | – |
| CCCCCCCC(=O)Nc1ccc2[nH]cc(C3CCN(C)CC3)c2n1 | – | 20 | 32 | 110 | – | – |
| CCNC(=O)Nc1ccc2[nH]cc(C3CCN(C)CC3)c2n1 | – | 3.8 | – | 40 | – | – |
| CN1CCC(c2c[nH]c3ccc(NC(=O)c4ccccc4F)nc23)CC1 | 42 | 19 | – | – | – | – |
| CN1CCC(c2c[nH]c3cnc(NC(=O)c4ccc(F)cc4)nc23)CC1 | 200 | 67 | 6000 | 1900 | – | – |
| CN1CCC(c2c[nH]c3ccc(NC(=O)c4ccoc4)nc23)CC1 | 840 | 4.6 | 930 | 1100 | 11 | 88 |
| CCN1CC=C(c2c[nH]c3ccc(NC(=O)c4ccc(F)cc4)nc23)CC1 | – | 25 | – | – | – | – |
| CC(=O)Nc1ncc2[nH]cc(C3CCN(C)CC3)c2n1 | 780 | 220 | 2900 | 470 | – | – |
| COc1cccc(C(=O)Nc2ccc3[nH]cc(C4CCN(C)CC4)c3n2)c1 | 98 | 16 | – | – | – | – |
| CN1CCC(c2c[nH]c3ccc(OS(=O)(=O)c4ccc(F)cc4)nc23)CC1 | – | 7.5 | – | 30 | – | – |
| CN1CCC(c2c[nH]c3ccc(NC(=O)c4ccco4)nc23)CC1 | 560 | 13 | 1100 | 930 | 11 | 82 |
| O=C(Nc1ccc2[nH]cc(C3CCN(CCc4ccccc4)CC3)c2n1)c1ccc(F)cc1 | – | 75 | – | – | – | – |
| CN1CCC(c2c[nH]c3ccc(NC(=O)c4cccc(F)c4)nc23)CC1 | 135 | 11 | 1600 | 690 | – | – |
| CC(=O)Nc1ccc2[nH]cc(C3CCNCC3)c2n1 | – | 45 | – | – | – | – |
| CN1CCC(c2c[nH]c3ccc(OS(C)(=O)=O)nc23)CC1 | – | 4.7 | 25 | 8 | – | – |
| Cc1ccccc1C(=O)Nc1ccc2[nH]cc(C3CCN(C)CC3)c2n1 | 106 | 12 | 150 | 440 | – | – |
| CCCN1CCC(c2c[nH]c3ccc(NC(=O)c4ccc(F)cc4)nc23)CC1 | – | 18 | – | – | – | – |

| SMILES | Ki [1] [nM] | Ki [2] [nM] | Ki [3] [nM] | Ki [4] [nM] | EC50 [5] [nM] | Emax [6] [%] |
| --- | --- | --- | --- | --- | --- | --- |
| CN1CCC(c2c[nH]c3ccc(NS(=O)(=O)c4ccc(F)cc4)nc23)CC1 | – | 27 | – | – | – | – |
| CN1CCC(c2c[nH]c3ccc(N)nc23)CC1 | – | 100 | 800 | 420 | – | – |
| Cc1ccc(C(=O)Nc2ccc3[nH]cc(C4CCN(C)CC4)c3n2)cc1 | 30 | 12 | – | – | – | – |
| CN1CCC(c2c[nH]c3ccc(NC(=O)c4cccs4)nc23)CC1 | 350 | 7.1 | 390 | 650 | 15 | 61 |
| CC(=O)Nc1cc2c(C3CCN(C)CC3)c[nH]c2cn1 | 2 | 210 | – | 39 | – | – |
| CN1CCC(c2c[nH]c3ccc(NC(=O)c4ccc(F)cc4)cc23)CC1 | 22 | 2.1 | – | 430 | – | – |
| CN1CCC(c2c[nH]c3ccc(NC(=O)c4ccncc4)nc23)CC1 | 40 | 8.4 | 330 | 420 | 11 | 97 |
| CN1CCC(c2c[nH]c3ccc(NC(=O)c4ccccn4)nc23)CC1 | 41 | 6.3 | 1000 | 820 | 25 | 63 |
| CNC(=O)Nc1ccc2[nH]cc(C3CCN(C)CC3)c2n1 | – | 2.5 | 14 | 8.5 | – | – |
| CCC(=O)Nc1ccc2[nH]cc(C3CCNCC3)c2n1 | – | 35 | – | – | – | – |
| COc1ccccc1C(=O)Nc1ccc2[nH]cc(C3CCN(C)CC3)c2n1 | 20 | 20 | 750 | – | – | – |
| CN1CCC(c2c[nH]c3ccc(NC(=O)c4ccc([N+](=O)[O-])cc4)nc23)CC1 | 38 | 7.7 | 270 | 340 | – | – |
| CC(C)N1CCC(c2c[nH]c3ccc(NC(=O)c4ccc(F)cc4)nc23)CC1 | – | 30 | – | – | – | – |
| Cc1cccc(C(=O)Nc2ccc3[nH]cc(C4CCN(C)CC4)c3n2)c1 | 100 | 5.8 | 1200 | 490 | – | – |
| CN1CCC(c2c[nH]c3ccc(O)nc23)CC1 | – | 100 | – | – | – | – |
| CCCCC(=O)Nc1ccc2[nH]cc(C3CCN(C)CC3)c2n1 | – | 14 | – | – | – | – |
| CCCCN1CCC(c2c[nH]c3ccc(NC(=O)c4ccc(F)cc4)nc23)CC1 | – | 14 | – | – | – | – |
| CN1CCC(c2c[nH]c3ccc(NC(=O)c4cccc([N+](=O)[O-])c4)nc23)CC1 | 130 | 42 | 390 | 330 | – | – |
| CN1CCC(c2c[nH]c3ccc(NC(=O)c4ccccc4[N+](=O)[O-])nc23)CC1 | 64 | 19 | – | 170 | – | – |
| CN1CCC(c2c[nH]c3ccc(NC(=O)C4CCCC4)nc23)CC1 | 2000 | 11 | 640 | 740 | – | – |
| COc1ccc2[nH]cc(C3CCN(C)CC3)c2n1 | – | 23 | 110 | 23 | – | – |
| CN1CCC(c2c[nH]c3ccc(NC(=O)c4ccc(Cl)cc4Cl)nc23)CC1 | 5.1 | 4.1 | – | 83 | – | – |
| CCN1CC=C(c2c[nH]c3ccc(NC(C)=O)nc23)CC1 | – | 21 | – | – | – | – |
| CN1CCC(c2c[nH]c3ccc(NC(=O)C(C)(C)C)nc23)CC1 | – | 62 | – | – | – | – |

— ChEMBL document CHEMBL1145835, “Novel potent 5-HT(1F) receptor agonists: structure-activity studies of a series of substituted N-[3-(1-methyl-4-piperidinyl)-1H-pyrrolo[3,2-b]pyridin-5-yl]amides” (J Med Chem, 2003)
